Active and inactive are the calls of the source. No cut-off for these calls is given here.
Key:
[1] = tested on: Root; assay: Drug level in Pisum sativum (pea) roots at 1 mM added to nutrient medium measured 5 to 15 days post onset of compound treatment by HPLC method; type: ADME; details: lathyrus oleraceus, 1000 µM
Outline: (§1)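 Pea (Pisum sativum cv. Snap Sugar Boys) plants were grown in nutrient solution. At 12 days old, 1 mM phenolic acid was added to the solution. The solution was replaced every 3 days and kept at pH 6–7. Samples were collected at 0, 1, 3, 7, 10 and 15 days. Untreated plants were controls. One-way ANOVA with Fisher test, p < 0.05.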

[2] = tested on: Root; assay: Increase in lignin content in Pisum sativum (pea) roots at 1 mM added to nutrient medium measured 5 to 15 days post onset of compound treatment; type: functional; details: Lathyrus oleraceus; outline: as §1
[3] = tested on: Root; assay: Reduction in PAL activity in Pisum sativum (pea) roots at 1 MM added to nutrient medium measured 7 days post onset of compound treatment; type: functional; parameters: dose or concentration left out as unconfirmed; details: Lathyrus oleraceus; outline: as §1
[4] = tested on: Leaf; assay: Increase in quinate content in Pisum sativum (pea) leaves at 1 mM added to nutrient medium measured 5 to 15 days post onset of compound treatment by ion chromatography; type: functional; details: Lathyrus oleraceus; outline: as §1
[5] = tested on: Root; assay: Induction of ADH protein enzyme expression in Pisum sativum (pea) roots at 1 mM added to nutrient medium measured 5 to 15 days post onset of compound treatment by immunoblot; type: functional; details: Lathyrus oleraceus; outline: as §1
[6] = tested on: Root; assay: Induction of PDC protein expression in Pisum sativum (pea) roots at 1 mM added to nutrient medium measured 5 to 15 days post onset of compound treatment by immunoblot; type: functional; details: Lathyrus oleraceus; outline: as §1
[7] = tested on: Leaf; assay: Increase in starch content in Pisum sativum (pea) leaves at 1 mM added to nutrient medium measured 5 to 15 days post onset of compound treatment by capillary electrophoresis method; type: functional; details: Lathyrus oleraceus; outline: as §1
[8] = tested on: Root; assay: Effect on starch content in Pisum sativum (pea) roots at 1 mM added to nutrient medium measured 5 to 15 days post onset of compound treatment by capillary electrophoresis method; type: functional; details: Lathyrus oleraceus; outline: as §1
[9] = tested on: Root; assay: Effect on sucrose content in Pisum sativum (pea) roots at 1 mM added to nutrient medium measured 5 to 15 days post onset of compound treatment by capillary electrophoresis method; type: functional; details: Lathyrus oleraceus; outline: as §1
[10] = tested on: Pisum sativum; assay: Growth inhibition in Pisum sativum (pea) assessed as shoot growth arrest at 1 mM added to nutrient medium measured within 10 days post onset of compound treatment; type: functional, organism-based; details: Lathyrus oleraceus; outline: as §1
[11] = tested on: Pisum sativum; assay: Growth inhibition in Pisum sativum (pea) assessed as root elongation arrest at 1 mM added to nutrient medium measured within 1 day post onset of compound treatment; type: functional, organism-based; details: Lathyrus oleraceus; outline: as §1
[12] = tested on: Leaf; assay: Drug level in Pisum sativum (pea) leaves at 1 mM added to nutrient medium measured 5 to 15 days post onset of compound treatment by HPLC method; type: ADME; details: lathyrus oleraceus, 1000 µM; outline: as §1
[13] = tested on: Root; assay: Reduction in sinapic acid accumulation in Pisum sativum (pea) roots at 28 nM added to nutrient medium measured 3 to 10 days post onset of compound treatment by HPLC method; type: functional; details: Lathyrus oleraceus
Outline: (§2)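 Compound was added to the nutrient solution of 12-day-old pea plants (cv. Snap Sugar Boys), renewed every 3 days at pH 6–7. Leaves or roots were sampled at 0, 1, 3, 7, 10 and 15 days. Values are mean ± standard error, n = 5 single plants. One-way ANOVA with Fisher test versus untreated controls on each day, p < 0.05.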

[14] = tested on: Leaf; assay: Induction of sinapic acid accumulation in Pisum sativum (pea) leaves at 28 nM added to nutrient medium measured 5 to 15 days post onset of compound treatment by HPLC method; type: functional; details: Lathyrus oleraceus; outline: as §2
[15] = tested on: Leaf; assay: Induction of ferulic acid accumulation in Pisum sativum (pea) leaves at 28 nM added to nutrient medium measured 5 to 15 days post onset of compound treatment by HPLC method; type: functional; details: Lathyrus oleraceus; outline: as §2
[16] = tested on: Leaf; assay: Induction of caffeic acid accumulation in Pisum sativum (pea) leaves at 28 nM added to nutrient medium measured 5 to 15 days post onset of compound treatment by HPLC method; type: functional; details: Lathyrus oleraceus; outline: as §2
[17] = tested on: Leaf; assay: Induction of p-coumaric acid accumulation in Pisum sativum (pea) leaves at 28 nM added to nutrient medium measured 5 to 15 days post onset of compound treatment by HPLC method; type: functional; details: Lathyrus oleraceus; outline: as §2
[18] = tested on: Pisum sativum; assay: Growth inhibition in Pisum sativum (pea) at 28 nM added to nutrient medium measured 22 to 23 days post onset of compound treatment; type: functional, organism-based; details: Lathyrus oleraceus
Outline: (§3)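 Pea (cv. Snap Sugar Boys) grown hydroponically. Compound added to the nutrient solution at 12 days old. Solution was renewed every 3 days, with pH held between 6 and 7. Plants were followed over the treatment period.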

[19] = tested on: Root; assay: Induction of DAHPS enzyme expression in Pisum sativum (pea) roots at 28 nM added to nutrient medium measured 5 to 15 days post onset of compound treatment by immunoblot; type: functional; details: Lathyrus oleraceus
Outline: (§4)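 Roots were taken from pea plants (cv. Snap Sugar Boys) treated via nutrient solution from 12 days old, with the solution renewed every 3 days. Samples were taken at days 3, 7, 10 and 15.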

[20] = tested on: Root; assay: Induction of ferulic acid accumulation in Pisum sativum (pea) roots at 28 nM added to nutrient medium measured 5 to 15 days post onset of compound treatment by HPLC method; type: functional; details: Lathyrus oleraceus; outline: as §2
[21] = tested on: Root; assay: Induction of caffeic acid accumulation in Pisum sativum (pea) roots at 28 nM added to nutrient medium measured 5 to 15 days post onset of compound treatment by HPLC method; type: functional; details: Lathyrus oleraceus; outline: as §2
[22] = tested on: Root; assay: Induction of p-coumaric acid accumulation in Pisum sativum (pea) roots at 28 nM added to nutrient medium measured 5 to 15 days post onset of compound treatment by HPLC method; type: functional; details: Lathyrus oleraceus; outline: as §2
[23] = tested on: Root; assay: Induction of p-coumaric acid accumulation in Pisum sativum (pea) roots at 69 uM added to nutrient medium measured 5 to 15 days post onset of compound treatment by HPLC method; type: functional; details: Lathyrus oleraceus; outline: as §2
[24] = tested on: Root; assay: Reduction in sinapic acid accumulation in Pisum sativum (pea) roots at 69 uM added to nutrient medium measured 3 to 10 days post onset of compound treatment by HPLC method; type: functional; details: Lathyrus oleraceus; outline: as §2
[25] = tested on: Leaf; assay: Induction of sinapic acid accumulation in Pisum sativum (pea) leaves at 69 uM added to nutrient medium measured 5 to 15 days post onset of compound treatment by HPLC method; type: functional; details: Lathyrus oleraceus; outline: as §2
[26] = tested on: Leaf; assay: Induction of ferulic acid accumulation in Pisum sativum (pea) leaves at 69 uM added to nutrient medium measured 5 to 15 days post onset of compound treatment by HPLC method; type: functional; details: Lathyrus oleraceus; outline: as §2
[27] = tested on: Leaf; assay: Induction of caffeic acid accumulation in Pisum sativum (pea) leaves at 69 uM added to nutrient medium measured 5 to 15 days post onset of compound treatment by HPLC method; type: functional; details: Lathyrus oleraceus; outline: as §2
[28] = tested on: Leaf; assay: Induction of p-coumaric acid accumulation in Pisum sativum (pea) leaves at 69 uM added to nutrient medium measured 5 to 15 days post onset of compound treatment by HPLC method; type: functional; details: Lathyrus oleraceus; outline: as §2
[29] = tested on: Pisum sativum; assay: Growth inhibition in Pisum sativum (pea) at 69 uM added to nutrient medium measured 22 to 23 days post onset of compound treatment; type: functional, organism-based; details: Lathyrus oleraceus; outline: as §3
[30] = tested on: Root; assay: Increase in lignin content in Pisum sativum (pea) roots at 69 uM added to nutrient medium measured 10 days post onset of compound treatment; type: functional; details: Lathyrus oleraceus
Outline: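 Compound was added to the nutrient solution of 12-day-old pea plants (cv. Snap Sugar Boys). Solution was renewed every 3 days at pH 6–7. Lignin was measured in roots from plants sampled on set days up to day 15.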

[31] = tested on: Root; assay: Induction of PAL activity in Pisum sativum (pea) roots at 69 uM added to nutrient medium measured 5 to 15 days post onset of compound treatment; type: functional; details: Lathyrus oleraceus
Outline: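 Roots were taken from 12-day-old pea plants (cv. Snap Sugar Boys) treated via nutrient solution, renewed every 3 days at pH 6–7. For PAL activity, extracts were not filtered on Sephadex G-25. Reaction ran 1 h at 37 °C, then HCl was added and the mixture was centrifuged at 5000g for 5 min.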

[32] = tested on: Root; assay: Induction of DAHPS enzyme expression in Pisum sativum (pea) roots at 69 uM added to nutrient medium measured 5 to 15 days post onset of compound treatment by immunoblot; type: functional; details: Lathyrus oleraceus; outline: as §4
[33] = tested on: Root; assay: Induction of ferulic acid accumulation in Pisum sativum (pea) roots at 69 uM added to nutrient medium measured 5 to 15 days post onset of compound treatment by HPLC method; type: functional; details: Lathyrus oleraceus; outline: as §2
[34] = tested on: Root; assay: Induction of caffeic acid accumulation in Pisum sativum (pea) roots at 69 uM added to nutrient medium measured 5 to 15 days post onset of compound treatment by HPLC method; type: functional; details: Lathyrus oleraceus; outline: as §2

Question: Which Drug uptake [1] does the source give for `COc1cc(/C=C/C(=O)O)ccc1O` [FERULATE] here?
Answer: The Drug uptake was “Active”.

Question: And the Activity [2]?
Answer: The Activity was “Active”.

Question: What about the Activity [3] of the same molecule?
Answer: The Activity was “Active”.

Question: And the Activity [4]?
Answer: The Activity was “Active”.

Question: What about the Activity [5] of the same molecule?
Answer: The Activity was “Active”.

Question: And the Activity [6]?
Answer: Its Activity is “Active”.

Question: And the Activity [7]?
Answer: The Activity was “Active”.

Question: What about the Activity [8] of the same molecule?
Answer: Its Activity is “inactive”.

Question: What about the Activity [9] of the same molecule?
Answer: The Activity was “inactive”.

Question: What about the Activity [10] of the same molecule?
Answer: The Activity was “Active”.

Question: And the Activity [11]?
Answer: The Activity was “Active”.

Question: And the Drug uptake [12]?
Answer: The Drug uptake was “Active”.

Question: How did the Activity [13] turn out when `COc1nc(C)nc(NC(=O)NS(=O)(=O)c2ccccc2Cl)n1` was run?
Answer: Its Activity is “Active”.

Question: What about the Activity [14] of the same molecule?
Answer: The Activity was “Active”.

Question: What about the Activity [15] of the same molecule?
Answer: The Activity was “Active”.

Question: And the Activity [16]?
Answer: The Activity was “Active”.

Question: What about the Activity [17] of the same molecule?
Answer: Its Activity is “Active”.

Question: What about the “growth inhibition (GI)” value [18] of the same molecule?
Answer: Its value is “Active”.

Question: What about the Activity [19] of the same molecule?
Answer: The Activity was “Active”.

Question: What about the Activity [20] of the same molecule?
Answer: Its Activity is “Active”.

Question: And the Activity [21]?
Answer: Its Activity is “Active”.

Question: What about the Activity [22] of the same molecule?
Answer: Its Activity is “Active”.

Question: `O=C(O)/C=C/c1ccc(O)cc1` [COUMARIC ACID] was tested. Which Drug uptake [1] did it give?
Answer: The Drug uptake was “Active”.

Question: And the Activity [4]?
Answer: The Activity was “Active”.

Question: What about the Activity [5] of the same molecule?
Answer: Its Activity is “Active”.

Question: And the Activity [6]?
Answer: The Activity was “Active”.

Question: What about the Activity [7] of the same molecule?
Answer: The Activity was “Active”.

Question: And the Activity [8]?
Answer: The Activity was “inactive”.

Question: What about the Activity [9] of the same molecule?
Answer: Its Activity is “inactive”.

Question: And the Activity [10]?
Answer: The Activity was “Active”.

Question: What about the Activity [11] of the same molecule?
Answer: Its Activity is “Active”.

Question: What about the Drug uptake [12] of the same molecule?
Answer: The Drug uptake was “Active”.

Question: Which results are given for `CCc1cnc(C2=NC(C)(C(C)C)C(=O)N2)c(C(=O)O)c1` (centres undefined)?
Answer: Activity [23]: Active; Activity [24]: Active; Activity [25]: Active; Activity [26]: Active; Activity [27]: Active; Activity [28]: Active; growth inhibition (GI) [29]: Active; Activity [30]: Active; Activity [31]: inactive; Activity [32]: Active; Activity [33]: Active; Activity [34]: Active

Source: ChEMBL document CHEMBL3045143, “Role of exogenously supplied ferulic and p-coumaric acids in mimicking the mode of action of acetolactate synthase inhibiting herbicides” (J Agric Food Chem, 2011)
